Test results as given in ChEMBL document CHEMBL5661979, “Pharmacological inhibition of BMK1 suppresses tumor growth through promyelocytic leukemia protein” (Cancer Cell, 2010).

Key:
Format in all cases: subcellular
[1] = target: Mixed lineage kinase domain-like protein (Homo sapiens, UniProt Q8NB16); test: Inhibition of MLKL in human HeLa cells lysate pre incubated for 15 mins followed by ADP acyl phosphate probe addition and measured after 10 mins by LC-MS/MS analysis
[2] = target: T1, Serine/threonine-protein kinase tousled-like 1 (Homo sapiens) (UniProt Q9UKI8); test: Inhibition of TLK1 in human HeLa cells lysate at 50 uM pre incubated for 15 mins followed by ADP acyl phosphate probe addition and measured after 10 mins by LC-MS/MS analysis relative to control; conditions: time 25.0 min
T1 sequence (whole entry): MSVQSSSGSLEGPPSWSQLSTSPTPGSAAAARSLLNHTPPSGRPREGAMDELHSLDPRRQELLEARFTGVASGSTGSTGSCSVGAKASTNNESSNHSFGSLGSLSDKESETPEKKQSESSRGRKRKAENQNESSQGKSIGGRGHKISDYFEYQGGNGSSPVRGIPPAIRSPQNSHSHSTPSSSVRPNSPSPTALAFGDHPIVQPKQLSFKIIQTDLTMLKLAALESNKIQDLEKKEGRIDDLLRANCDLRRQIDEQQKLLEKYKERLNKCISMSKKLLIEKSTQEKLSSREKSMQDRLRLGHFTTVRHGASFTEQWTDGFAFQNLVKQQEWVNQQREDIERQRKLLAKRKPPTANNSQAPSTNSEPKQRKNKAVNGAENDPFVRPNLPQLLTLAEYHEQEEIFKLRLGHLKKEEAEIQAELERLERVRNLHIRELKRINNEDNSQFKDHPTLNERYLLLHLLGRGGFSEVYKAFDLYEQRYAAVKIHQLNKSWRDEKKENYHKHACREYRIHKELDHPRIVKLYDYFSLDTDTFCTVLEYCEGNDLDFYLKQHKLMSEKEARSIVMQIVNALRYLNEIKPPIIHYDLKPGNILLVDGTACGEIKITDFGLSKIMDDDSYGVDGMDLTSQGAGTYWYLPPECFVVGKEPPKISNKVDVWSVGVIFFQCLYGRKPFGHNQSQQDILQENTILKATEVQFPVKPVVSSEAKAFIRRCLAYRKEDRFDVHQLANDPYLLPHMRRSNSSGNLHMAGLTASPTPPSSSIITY

[3] = target: RAC-alpha serine/threonine-protein kinase (Homo sapiens, UniProt P31749); test: Inhibition of AKT1 in human HeLa cells lysate pre incubated for 15 mins followed by ATP acyl phosphate probe addition and measured after 10 mins by LC-MS/MS analysis
Sequence of RAC-alpha serine/threonine-protein kinase (P31749 whole entry, the tested form may be a part): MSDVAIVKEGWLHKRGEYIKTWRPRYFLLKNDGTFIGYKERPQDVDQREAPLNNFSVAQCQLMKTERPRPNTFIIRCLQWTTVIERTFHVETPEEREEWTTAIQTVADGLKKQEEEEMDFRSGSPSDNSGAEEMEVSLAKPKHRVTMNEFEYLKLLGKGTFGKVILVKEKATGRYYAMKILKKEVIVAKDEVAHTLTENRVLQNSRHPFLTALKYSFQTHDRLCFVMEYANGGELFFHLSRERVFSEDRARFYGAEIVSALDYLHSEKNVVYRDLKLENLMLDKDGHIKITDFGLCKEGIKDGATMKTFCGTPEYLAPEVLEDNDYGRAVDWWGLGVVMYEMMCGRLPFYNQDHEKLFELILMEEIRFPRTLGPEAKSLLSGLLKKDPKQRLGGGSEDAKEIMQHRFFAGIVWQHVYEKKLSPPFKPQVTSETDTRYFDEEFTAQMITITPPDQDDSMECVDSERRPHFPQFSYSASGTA
In short: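 HeLa cell lysates (5 mg/mL total protein) were preincubated with inhibitor at 0, 0.8, 2, 10 or 50 μM for 15 min. ATP or ADP acylphosphate probe was then added (5 μM final) for 10 min, and reactions were stopped with urea. Up to four fragment ions per kinase probe-peptide were quantified by targeted MS. % inhibition was taken relative to untreated lysate. Run in duplicate.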

[4] = target: Dual specificity mitogen-activated protein kinase kinase 1 (Homo sapiens, UniProt Q02750); test: Inhibition of MAP2K1 in human HeLa cells lysate at 50 uM pre incubated for 15 mins followed by ATP acyl phosphate probe addition and measured after 10 mins by LC-MS/MS analysis relative to control; conditions: time 25.0 min
Sequence of Dual specificity mitogen-activated protein kinase kinase 1 (Q02750 whole entry, canonical isoform): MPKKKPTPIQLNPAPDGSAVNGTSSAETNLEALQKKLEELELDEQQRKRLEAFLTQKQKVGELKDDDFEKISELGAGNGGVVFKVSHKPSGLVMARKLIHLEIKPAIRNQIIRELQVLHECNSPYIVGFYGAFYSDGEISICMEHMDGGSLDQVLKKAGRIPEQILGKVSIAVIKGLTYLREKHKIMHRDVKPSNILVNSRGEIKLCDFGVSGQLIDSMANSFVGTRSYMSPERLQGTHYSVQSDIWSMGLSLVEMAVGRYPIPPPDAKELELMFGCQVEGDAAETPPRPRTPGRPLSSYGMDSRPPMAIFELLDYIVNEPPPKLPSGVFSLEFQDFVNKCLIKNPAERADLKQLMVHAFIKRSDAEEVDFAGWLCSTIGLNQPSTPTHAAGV

[5] = target: T2, Phosphorylase b kinase gamma catalytic chain, liver/testis isoform (Homo sapiens) (UniProt P15735); test: Inhibition of PHKG2 in human HeLa cells lysate at 2 uM pre incubated for 15 mins followed by ADP acyl phosphate probe addition and measured after 10 mins by LC-MS/MS analysis relative to control; conditions: time 25.0 min
T2 sequence (whole entry): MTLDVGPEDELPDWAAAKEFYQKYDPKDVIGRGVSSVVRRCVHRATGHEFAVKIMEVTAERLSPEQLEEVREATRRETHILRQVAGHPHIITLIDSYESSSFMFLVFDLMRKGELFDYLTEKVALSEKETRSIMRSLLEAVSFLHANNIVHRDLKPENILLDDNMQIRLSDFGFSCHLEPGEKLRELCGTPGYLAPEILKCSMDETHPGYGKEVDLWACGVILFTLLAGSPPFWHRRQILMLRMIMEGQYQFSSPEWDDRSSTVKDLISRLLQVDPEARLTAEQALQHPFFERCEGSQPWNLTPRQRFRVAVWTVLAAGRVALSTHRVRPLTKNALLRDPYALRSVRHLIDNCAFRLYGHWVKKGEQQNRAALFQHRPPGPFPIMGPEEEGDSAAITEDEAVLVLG

[6] = target: Cyclin-dependent kinase 10 (Homo sapiens, UniProt Q15131); test: Inhibition of CDK10 in human HeLa cells lysate at 50 uM pre incubated for 15 mins followed by ATP acyl phosphate probe addition and measured after 10 mins by LC-MS/MS analysis relative to control; conditions: time 25.0 min
Sequence of Cyclin-dependent kinase 10 (Q15131 whole entry, the tested form may be a part): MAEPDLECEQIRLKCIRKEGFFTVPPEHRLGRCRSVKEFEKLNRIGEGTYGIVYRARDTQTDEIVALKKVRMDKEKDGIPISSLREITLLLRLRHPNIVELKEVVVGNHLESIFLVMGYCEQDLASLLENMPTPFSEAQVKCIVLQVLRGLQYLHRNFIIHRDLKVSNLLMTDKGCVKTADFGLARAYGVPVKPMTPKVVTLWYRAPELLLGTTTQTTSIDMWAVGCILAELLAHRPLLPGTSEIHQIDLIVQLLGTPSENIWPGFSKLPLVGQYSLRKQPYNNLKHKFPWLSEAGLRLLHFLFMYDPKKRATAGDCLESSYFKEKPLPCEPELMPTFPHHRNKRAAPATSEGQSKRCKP
In short: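 KiNativ profiling in HeLa lysate (5 mg/mL total protein). Lysate incubated 15 min with inhibitor at 50, 10, 2, 0.8 or 0 μM. ATP or ADP acylphosphate probe then added (5 μM final) and reacted 10 min. Reaction stopped with urea and analysed by targeted MS, using up to four fragment ions per kinase peptide-probe conjugate. % inhibition taken against untreated lysate. Run in duplicate.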

[7] = target: Calcium/calmodulin-dependent protein kinase type II subunit gamma (Homo sapiens, UniProt Q13555); test: Inhibition of CAMK2g in human HeLa cells lysate at 2 uM pre incubated for 15 mins followed by ADP acyl phosphate probe addition and measured after 10 mins by LC-MS/MS analysis relative to control; conditions: time 25.0 min
Sequence of Calcium/calmodulin-dependent protein kinase type II subunit gamma (Q13555 whole entry, the tested form may be a part): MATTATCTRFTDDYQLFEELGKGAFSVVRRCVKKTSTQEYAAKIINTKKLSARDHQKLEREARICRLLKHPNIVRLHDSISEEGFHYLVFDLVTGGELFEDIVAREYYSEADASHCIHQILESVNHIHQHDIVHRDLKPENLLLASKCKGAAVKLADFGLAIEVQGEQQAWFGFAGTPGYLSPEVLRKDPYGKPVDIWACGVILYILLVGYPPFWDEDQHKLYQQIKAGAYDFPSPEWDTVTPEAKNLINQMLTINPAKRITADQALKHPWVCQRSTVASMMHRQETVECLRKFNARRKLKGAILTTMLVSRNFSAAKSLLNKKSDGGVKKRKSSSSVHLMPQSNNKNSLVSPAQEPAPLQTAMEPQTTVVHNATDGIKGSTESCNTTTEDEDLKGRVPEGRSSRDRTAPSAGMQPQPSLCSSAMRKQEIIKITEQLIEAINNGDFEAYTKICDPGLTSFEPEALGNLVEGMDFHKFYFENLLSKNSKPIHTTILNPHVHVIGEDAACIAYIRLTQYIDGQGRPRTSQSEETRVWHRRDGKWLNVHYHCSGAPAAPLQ
In short: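 KiNativ-type profiling in HeLa lysate (5 mg/mL total protein). Lysate preincubated 15 min with inhibitor at 50, 10, 2, 0.8 or 0 μM, then ATP or ADP acylphosphate probe added (5 μM final) for 10 min. Reaction stopped with urea and analysed by targeted MS, using up to four fragment ions per kinase peptide-probe conjugate. % inhibition calculated against untreated lysate. Duplicate reactions.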

[8] = target: T3, Phosphatidylinositol 5-phosphate 4-kinase type-2 gamma (Homo sapiens) (UniProt Q8TBX8); test: Inhibition of PIP5K2C LIP2 site in human HeLa cells lysate at 2 uM pre incubated for 15 mins followed by ATP acyl phosphate probe addition and measured after 10 mins by LC-MS/MS analysis relative to control; conditions: time 25.0 min
T3 sequence (whole entry): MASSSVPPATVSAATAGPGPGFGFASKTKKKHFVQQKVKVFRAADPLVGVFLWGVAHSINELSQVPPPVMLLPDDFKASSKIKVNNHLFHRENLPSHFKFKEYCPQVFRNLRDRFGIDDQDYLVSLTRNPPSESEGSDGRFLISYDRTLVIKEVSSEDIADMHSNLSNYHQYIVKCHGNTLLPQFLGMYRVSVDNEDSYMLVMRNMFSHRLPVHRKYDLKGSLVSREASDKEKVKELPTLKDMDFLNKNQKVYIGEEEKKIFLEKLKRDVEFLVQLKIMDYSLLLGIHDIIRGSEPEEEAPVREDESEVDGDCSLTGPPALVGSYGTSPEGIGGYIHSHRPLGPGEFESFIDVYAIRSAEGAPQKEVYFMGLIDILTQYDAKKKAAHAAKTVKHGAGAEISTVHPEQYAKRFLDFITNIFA

Sequence of Mixed lineage kinase domain-like protein (Q8NB16 whole entry, the tested form may be a part): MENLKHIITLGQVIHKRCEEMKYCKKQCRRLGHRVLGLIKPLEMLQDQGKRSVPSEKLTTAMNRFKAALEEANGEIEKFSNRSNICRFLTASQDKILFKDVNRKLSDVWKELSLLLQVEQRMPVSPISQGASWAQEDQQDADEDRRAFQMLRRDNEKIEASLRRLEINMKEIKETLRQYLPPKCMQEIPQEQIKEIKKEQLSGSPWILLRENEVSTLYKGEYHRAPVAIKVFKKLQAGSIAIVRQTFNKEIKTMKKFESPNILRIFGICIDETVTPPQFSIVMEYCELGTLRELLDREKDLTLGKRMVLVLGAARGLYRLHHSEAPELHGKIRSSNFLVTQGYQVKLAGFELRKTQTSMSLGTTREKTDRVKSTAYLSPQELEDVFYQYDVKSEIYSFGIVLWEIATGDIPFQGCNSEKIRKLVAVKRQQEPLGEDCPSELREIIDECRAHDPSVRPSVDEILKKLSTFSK

**Q.** How did the IC50 [1] turn out when CCOc1cc(N2CCC(O)CC2)ccc1Nc1ncc2c(n1)N(C)c1ccccc1C(=O)N2C was run?
**A.** Its IC50 is over 50 µM.

**Q.** And the inhibition [2]?
**A.** The inhibition was -4.5%.

**Q.** And the IC50 [3]?
**A.** Its IC50 is over 50 µM.

**Q.** What about the inhibition [4] of the same molecule?
**A.** The inhibition was -7.3%.

**Q.** And the inhibition [5]?
**A.** Its inhibition is 3.4%.

**Q.** What about the inhibition [6] of the same molecule?
**A.** The inhibition was -0.4%.

**Q.** And the inhibition [7]?
**A.** Its inhibition is -2.2%.

**Q.** What about the inhibition [8] of the same molecule?
**A.** The inhibition was 0.7%.
